# Data reported in ChEMBL document CHEMBL1136581, “Synthesis of dopamine transporter selective 3-[2-(diarylmethoxyethylidene)]-8-alkylaryl-8-azabicyclo[3.2.1]octanes” (Bioorg Med Chem Lett, 2003).
# Key:
# [1] = target: Monoamine transporters; serotonin & dopamine (Rattus norvegicus) (UniProt P31652+P23977); assay: Binding affinity towards serotonin transporter compared to dopamine transporter.; format: protein assay
# [2] = target: Sodium-dependent serotonin transporter (Rattus norvegicus, UniProt P31652); assay: Binding affinity at serotonin transporter from rat caudate-putamen tissue by [3H]WIN-35428 displacement.; format: tissue-based
# Chain of Sodium-dependent serotonin transporter (P31652 whole entry): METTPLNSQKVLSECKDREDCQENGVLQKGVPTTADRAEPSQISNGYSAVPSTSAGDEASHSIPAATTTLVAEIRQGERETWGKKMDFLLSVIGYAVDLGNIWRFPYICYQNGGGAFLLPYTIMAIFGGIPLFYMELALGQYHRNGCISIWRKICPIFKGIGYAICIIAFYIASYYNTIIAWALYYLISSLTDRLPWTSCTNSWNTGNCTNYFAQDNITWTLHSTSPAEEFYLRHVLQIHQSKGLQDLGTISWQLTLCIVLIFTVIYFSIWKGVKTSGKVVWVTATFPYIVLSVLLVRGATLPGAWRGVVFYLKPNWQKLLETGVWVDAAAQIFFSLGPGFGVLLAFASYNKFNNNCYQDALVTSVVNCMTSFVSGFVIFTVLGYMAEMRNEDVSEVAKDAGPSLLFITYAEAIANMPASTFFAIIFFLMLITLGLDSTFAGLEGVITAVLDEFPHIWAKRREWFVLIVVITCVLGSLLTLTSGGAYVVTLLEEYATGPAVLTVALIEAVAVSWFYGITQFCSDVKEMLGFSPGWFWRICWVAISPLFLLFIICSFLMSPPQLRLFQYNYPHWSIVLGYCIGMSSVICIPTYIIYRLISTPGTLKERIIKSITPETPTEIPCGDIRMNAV
# Procedure, shortened: (§1)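 Compounds were tested as oxalate salts. Ki values are the mean ± SEM of three experiments, each run in triplicate.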
# [3] = target: Sodium-dependent dopamine transporter (Rattus norvegicus, UniProt P23977); assay: Binding affinity at dopamine transporter from rat caudate-putamen tissue by [3H]WIN-35428 displacement.; procedure, shortened: as §1
# Chain of Sodium-dependent dopamine transporter (P23977 whole entry): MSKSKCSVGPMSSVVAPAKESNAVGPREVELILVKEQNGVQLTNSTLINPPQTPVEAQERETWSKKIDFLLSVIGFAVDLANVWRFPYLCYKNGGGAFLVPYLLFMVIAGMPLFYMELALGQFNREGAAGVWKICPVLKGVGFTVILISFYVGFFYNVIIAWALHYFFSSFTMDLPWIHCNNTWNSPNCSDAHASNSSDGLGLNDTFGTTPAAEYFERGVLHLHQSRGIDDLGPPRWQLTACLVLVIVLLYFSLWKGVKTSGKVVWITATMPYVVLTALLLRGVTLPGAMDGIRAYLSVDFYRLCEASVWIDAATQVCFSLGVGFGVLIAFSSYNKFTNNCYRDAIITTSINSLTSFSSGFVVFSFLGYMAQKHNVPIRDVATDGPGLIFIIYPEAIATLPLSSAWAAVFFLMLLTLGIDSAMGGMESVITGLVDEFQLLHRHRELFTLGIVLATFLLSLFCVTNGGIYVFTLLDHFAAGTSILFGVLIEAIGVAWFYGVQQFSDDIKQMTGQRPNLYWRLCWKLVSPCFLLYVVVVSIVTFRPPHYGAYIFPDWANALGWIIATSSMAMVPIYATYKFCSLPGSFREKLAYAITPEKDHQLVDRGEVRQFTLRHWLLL
# Chain of Monoamine transporters; serotonin & dopamine (Rattus norvegicus) (P23977 whole entry, looked up): as the sequence (P23977 whole entry) above
# Chain of Monoamine transporters; serotonin & dopamine (Rattus norvegicus) (P31652 whole entry, looked up): as the sequence (P31652 whole entry) above
Structure (SMILES),Ratio [1],Ki [2],Ki [3]
CN1C2CCC1CC(CCOC(c1ccccc1)c1ccc(Cl)cc1)C2 (configuration not stated),71,3430 nM,
Clc1ccc(C(OCCC2CC3CCC(C2)N3CCCc2ccccc2)c2ccccc2)cc1 (configuration not stated),12,374 nM,30 nM
Fc1ccc(C(OCC=C2CC3CCC(C2)N3CCCc2ccccc2)c2ccc(F)cc2)cc1,152,562 nM,3.7 nM
c1ccc(CCCN2[C@@H]3CC[C@H]2C[C@@H](CCOC(c2ccccc2)c2ccccc2)C3)cc1,42,750 nM,18 nM
c1ccc(CN2C3CCC2CC(CCOC(c2ccccc2)c2ccccc2)C3)cc1 (configuration not stated),48,4780 nM,
Oc1cccc(CN2C3CCC2CC(CCOC(c2ccc(F)cc2)c2ccc(F)cc2)C3)c1 (configuration not stated),33,651 nM,20 nM
CN1[C@@H]2CC[C@H]1C[C@@H](CCOC(c1ccccc1)c1ccccc1)C2,243,14100 nM,58 nM
Clc1ccc(C(OCCC2CC3CCC(C2)N3Cc2ccccc2)c2ccc(Cl)cc2)cc1 (configuration not stated),9,822 nM,91 nM
Oc1ccc(CN2C3CCC2CC(CCOC(c2ccc(F)cc2)c2ccc(F)cc2)C3)cc1 (configuration not stated),27,809 nM,30 nM
Fc1ccc(C(OCC=C2CC3CCC(C2)N3Cc2ccccc2)c2ccc(F)cc2)cc1,281,2220 nM,
CN1C2CCC1CC(CCOC(c1ccc(Cl)cc1)c1ccc(Cl)cc1)C2 (configuration not stated),64,1160 nM,18 nM
Fc1ccc(C(OCCC2CC3CCC(C2)N3Cc2ccccc2)c2ccc(F)cc2)cc1 (configuration not stated),251,1430 nM,5.7 nM
CN1C2CCC1CC(CCOC(c1ccc(F)cc1)c1ccc(F)cc1)C2 (configuration not stated),80,2470 nM,31 nM
Fc1ccc(C(OCC[C@H]2C[C@H]3CC[C@@H](C2)N3CCCc2ccccc2)c2ccc(F)cc2)cc1,,175 nM,7.4 nM
C(COC(c1ccccc1)c1ccccc1)=C1CC2CCC(C1)N2Cc1ccccc1,113,5420 nM,48 nM
Clc1ccc(C(OCCC2CC3CCC(C2)N3CCCc2ccccc2)c2ccc(Cl)cc2)cc1 (configuration not stated),4,177 nM,50 nM
Clc1ccc(C(OCCC2CC3CCC(C2)N3Cc2ccccc2)c2ccccc2)cc1 (configuration not stated),24,1940 nM,82 nM
